Reference: ChEMBL document CHEMBL1159330, “New diarylheptanoids and diarylheptanoid glucosides from the rhizomes of Tacca chantrieri and their cytotoxic activity” (J Nat Prod, 2002)
In brackets after ≈: the same amount, converted by molar mass.

How the values were obtained:
[1] = system: HSC-2; assay: Cytotoxicity against human HSC2 cells by MTT assay; format: functional, cell-based
Procedure, shortened: (§1)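 HSC-2 grown in DMEM with 10% heat-inactivated FBS. HGF taken from a healthy person's gingival biopsy, explant-cultured, used at passages 5-7. Cells trypsinized, seeded at 6 × 10³ per well, grown 24 h. Washed with PBS, then compound for 24 h. Washed, 0.2 mg/mL MTT in DMEM/10% FBS for 4 h. Lysed in DMSO, A540 measured.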

[2] = system: HL-60; assay: Cytotoxicity against human HL60 cells after 72 hrs by MTT assay; format: functional, cell-based; details: HL-60, 72 h
Procedure, shortened: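 HL-60 cells kept in RPMI 1640 with 10% heat-inactivated FBS, penicillin and streptomycin, 5% CO₂, 37 °C. Seeded at 4 × 10⁴ cells/mL, 196 µL per well, pre-incubated 24 h. Sample added in EtOH-H₂O (1:1) to final 0.1-10 µg/mL, solvent-only controls. Exposure 72 h. Triplicate. IC₅₀ = 50% drop in viable cells.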

[3] = Cytotoxicity against HGF by MTT assay; format: cell-based; details: Homo sapiens; procedure, shortened: as §1

Compound | IC50 [1] [µg/mL] | IC50 [2] [µg/mL] | IC50 [3] [µg/mL]
Oc1ccc(CC[C@@H](O)C[C@H](O)CCc2ccc(O)c(O)c2)cc1O | 54 (≈ 155 µM) | 1.8 (≈ 5.17 µM) | > 250
COc1cc(CC[C@@H](O)C[C@@H](CCc2ccc(O)c(OC)c2)O[C@@H]2O[C@H](CO)[C@@H](O)[C@H](O)[C@H]2O)ccc1O | 198 (≈ 368 µM) | > 10 | > 250
OC[C@H]1O[C@@H](O[C@H](CCc2ccc(O)cc2)C[C@H](O)CCc2ccc(O)c(O)c2)[C@H](O)[C@@H](O)[C@@H]1O | 155 (≈ 313 µM) | 5.5 (≈ 11.1 µM) | > 250
COc1ccc(CC[C@@H](O)C[C@H](O)CCc2ccc(OC)c(OC)c2)cc1 | 3.9 (≈ 10.4 µM) | 5.5 (≈ 14.7 µM) | 176 (≈ 470 µM)
OC[C@H]1O[C@@H](O[C@H](CCc2ccc(O)c(O)c2)C[C@H](O)CCc2ccc(O)cc2)[C@H](O)[C@@H](O)[C@@H]1O | 158 (≈ 319 µM) | 6.2 (≈ 12.5 µM) | 220 (≈ 445 µM)
OC[C@H]1O[C@@H](O[C@H](CCc2ccc(O)cc2)C[C@H](O)CCc2ccc(O)cc2)[C@H](O)[C@@H](O)[C@@H]1O | 157 (≈ 328 µM) | > 10 | 213 (≈ 445 µM)
COc1cc(CC[C@H](C[C@H](O)CCc2ccc(O)cc2)O[C@@H]2O[C@H](CO)[C@@H](O)[C@H](O)[C@H]2O)ccc1O | 160 (≈ 315 µM) | > 10 | > 250
COc1ccc(CC[C@@H](O)C[C@H](O)CCc2ccc(OC)cc2)cc1 | 23 (≈ 66.8 µM) | 6.4 (≈ 18.6 µM) | 173 (≈ 502 µM)
COc1cc(CC[C@@H](O)C[C@H](O)CCc2ccc(O)c(O)c2)ccc1O |  | 4.1 (≈ 11.3 µM) | 
COc1cc(CC[C@@H](O)C[C@H](O)CCc2ccc(O)c(OC)c2)ccc1O |  | > 10 | 
Oc1ccc(CC[C@@H](O)C[C@H](O)CCc2ccc(O)c(O)c2)cc1 | 54 (≈ 162 µM) | 2.1 (≈ 6.32 µM) | 162 (≈ 487 µM)
COc1ccc(CC[C@@H](O)C[C@H](O)CCc2ccc(OC)c(OC)c2)cc1OC | 6.6 (≈ 16.3 µM) | 4.9 (≈ 12.1 µM) | 174 (≈ 430 µM)
COc1cc(CC[C@@H](O)C[C@H](O)CCc2ccc(O)cc2)ccc1O |  | > 10 | 
OC[C@H]1O[C@@H](O[C@H](CCc2ccc(O)c(O)c2)C[C@H](O)CCc2ccc(O)c(O)c2)[C@H](O)[C@@H](O)[C@@H]1O | 92 (≈ 180 µM) | 3 (≈ 5.88 µM) | 189 (≈ 370 µM)
COc1cc(CC[C@H](C[C@H](O)CCc2ccc(O)c(O)c2)O[C@@H]2O[C@H](CO)[C@@H](O)[C@H](O)[C@H]2O)ccc1O | 209 (≈ 398 µM) | 4.5 (≈ 8.58 µM) | > 250
Oc1ccc(CC[C@@H](O)C[C@H](O)CCc2ccc(O)cc2)cc1 [(+)-HANNOKINOL] | 231 (≈ 730 µM) | > 10 | 177 (≈ 559 µM)
COc1cc([C@@H]2c3cc4c(cc3[C@@H](O[C@@H]3O[C@@H]5CO[C@@H](C)O[C@H]5[C@H](O)[C@H]3O)[C@H]3COC(=O)[C@H]23)OCO4)cc(OC)c1O [ETOPOSIDE] |  | 0.2 (≈ 0.34 µM) | > 200
